inhibition, Ki and IC50 data for 16 compounds are collected here from ChEMBL document CHEMBL1155459, “On-bead screening of a combinatorial fumaric acid derived peptide library yields antiplasmodial cysteine protease inhibitors with unusual peptide sequences” (J Med Chem, 2009).

Each structure is given as a SMILES string. Activity calls are given as the source filed them. The calls are words filed in the database; no cut-off is given here. Peptide text beside a SMILES is read from it.

Experiment [1] concerns the target Rhodesain (Trypanosoma brucei rhodesiense) (UniProt Q95PM0). Description: Inhibition of Trypanosoma brucei rhodesiense recombinant rhodesain at 100 uM. The method, boiled down:
(§1)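 Single-point screen at 100 μM inhibitor (final). Recombinant enzyme in 50 mM acetate pH 5.5, 5 mM EDTA, 200 mM NaCl, 5 mM DTT, 10% DMSO final; Cbz-Phe-Arg-AMC 40 μM (or Cbz-Leu-Arg-AMC 25 μM) hydrolysis followed by fluorescence (ex 380/em 460 nm). % inhibition = 100(1 − vi/vc) from progress-curve slopes vs DMSO control; at least two independent assays.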

The nature of experiment [2]: Inhibition of Plasmodium falciparum recombinant falcipain-2 expressed in Escherichia coli after 20 min using Cbz-Phe-Arg-AMC as substrate by spectrofluorometry. To be noted: in the assay text read “over 5-10 min” for “after 20 min”. The method, boiled down: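 Continuous assay without preincubation. Recombinant falcipain-2 in 50 mM acetate pH 5.5, 5 mM EDTA, 200 mM NaCl, 5 mM DTT, 10% DMSO final; Cbz-Phe-Arg-AMC (40 μM, Km 21.5 μM) or Cbz-Leu-Arg-AMC (25 μM, Km 8.4 μM). Fluorescence monitored 5-10 min at 0.1-80 μM inhibitor. Ki from Dixon plot, corrected to zero substrate; at least two independent assays.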

The target of another experiment is Cathepsin B (Homo sapiens, UniProt P07858). Put plainly: Inhibition of human liver cathepsin B at 100 uM.
Experiment [3] has as its system Plasmodium falciparum. Description: Inhibition of Plasmodium falciparum recombinant falcipain-2 expressed in Escherichia coli at 100 uM after 20 min by spectrofluorometry. The method, boiled down: as §1
A short description of experiment [4]: Inhibition of Plasmodium falciparum falcipain-2 after 12 hrs by fluorescence spectroscopy-based on-bead assay. Also on record: concentration or dose not given beside the values. The note with it: concentration not given here. The method, boiled down:
(§2)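 Library members on resin (PEGA, theoretical loading 0.40 mmol/g; added as DMSO suspension, 0.64 mM final inhibitor) preincubated with enzyme 12 h, then Cbz-Phe-Arg-AMC 40 μM added; AMC release followed by fluorescence (ex 380/em 460 nm). Kinetics compared with inhibitor-free amino-PEGA resin.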

Experiment [5] has as its target Rhodesain (Trypanosoma brucei rhodesiense) (UniProt Q95PM0). Put plainly: Inhibition of Trypanosoma brucei rhodesiense rhodesain after 12 hrs by fluorescence spectroscopy-based on-bead assay. Also on record: concentration or dose not given beside the values. To be noted: concentration not given here. The procedure, abridged:
as §2

For the next experiment, the target named is Procathepsin L (Bos taurus, UniProt P25975). Description: Inhibition of bovine spleen cathepsin L. The procedure, abridged: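 Cathepsin L (bovine spleen) or B (human liver) hydrolysis of Cbz-Phe-Arg-AMC (40 μM) followed by fluorescence for 5-10 min without preincubation at 0.1-80 μM inhibitor, 10% DMSO final.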
Sequence of Procathepsin L (P25975 whole entry): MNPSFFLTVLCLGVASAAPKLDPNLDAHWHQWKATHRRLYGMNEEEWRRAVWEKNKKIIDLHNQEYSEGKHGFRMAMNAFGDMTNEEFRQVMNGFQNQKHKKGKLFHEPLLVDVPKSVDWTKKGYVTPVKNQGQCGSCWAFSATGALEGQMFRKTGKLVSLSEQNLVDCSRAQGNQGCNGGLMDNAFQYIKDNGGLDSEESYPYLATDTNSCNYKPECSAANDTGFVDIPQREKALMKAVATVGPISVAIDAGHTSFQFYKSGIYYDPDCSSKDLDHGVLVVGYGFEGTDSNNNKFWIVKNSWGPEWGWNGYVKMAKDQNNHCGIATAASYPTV
Experiment [6] concerns Plasmodium falciparum. Put plainly: Antiplasmodial activity against Plasmodium falciparum FCBR by fluorometric method. The experiment is classed as functional, organism-based, FCBR/Columbia.
Experiment [7] has as its system Trypanosoma brucei brucei. Description: Antitrypanosomal activity against Trypanosoma brucei brucei. Format: functional, organism-based. To be noted: Trypanosoma brucei; read-out: IC50.
In the next experiment the target is Rhodesain (Trypanosoma brucei rhodesiense, UniProt Q95PM0). Put plainly: Inhibition of Trypanosoma brucei rhodesiense recombinant rhodesain.
Sequence of Rhodesain (Q95PM0 whole entry): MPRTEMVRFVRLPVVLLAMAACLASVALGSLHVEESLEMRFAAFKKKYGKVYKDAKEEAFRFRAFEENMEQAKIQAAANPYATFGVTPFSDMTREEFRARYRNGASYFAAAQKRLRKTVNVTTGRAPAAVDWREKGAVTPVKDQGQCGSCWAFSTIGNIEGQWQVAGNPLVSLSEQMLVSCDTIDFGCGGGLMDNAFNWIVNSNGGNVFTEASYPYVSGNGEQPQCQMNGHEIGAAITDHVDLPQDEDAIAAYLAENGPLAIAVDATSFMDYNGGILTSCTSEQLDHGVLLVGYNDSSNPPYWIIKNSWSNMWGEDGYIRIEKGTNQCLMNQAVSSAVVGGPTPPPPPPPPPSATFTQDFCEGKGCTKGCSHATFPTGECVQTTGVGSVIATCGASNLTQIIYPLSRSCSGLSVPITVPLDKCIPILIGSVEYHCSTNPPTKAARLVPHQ

Sequence of Rhodesain (Trypanosoma brucei rhodesiense) (Q95PM0 1-450): as the sequence (Q95PM0 whole entry) above

In general, inhibition refers to the share of the control response that was lost under treatment. One may read the Ki as the equilibrium dissociation constant of an inhibitor or competing ligand from its target. Consider `CC(C)C[C@H](NC(=O)[C@H](CC(N)=O)NC(=O)/C=C/C(=O)NCC(=O)NCC(=O)N[C@@H](Cc1ccccc1)C(=O)O)C(=O)N[C@@H](C)C(=O)N[C@H](C(N)=O)C(C)C` (HELM PEPTIDE1{[O=C(/C=C/C(=O)[*:2])NCC(=O)NCC(=O)N[C@@H](Cc1ccccc1)C(=O)O].N.L.A.V.[am]}$$$$V2.0), for which the inhibition came to 8% in experiment [1]; 17% on Cathepsin B; 33% with Plasmodium falciparum [3]; 41% in [4]; 24% in experiment [5]. Also, the Ki in [2] is 67.5 µM.
Regarding `Cc1ccc(C(=O)Nc2ccc(S(=O)(=O)O)c3cc(S(=O)(=O)O)cc(S(=O)(=O)O)c23)cc1NC(=O)c1cccc(NC(=O)Nc2cccc(C(=O)Nc3cc(C(=O)Nc4ccc(S(=O)(=O)O)c5cc(S(=O)(=O)O)cc(S(=O)(=O)O)c45)ccc3C)c2)c1`, the inhibition in experiment [1] came to 32%.
Turning to `CC(=O)NC[C@H](NC(=O)/C=C/C(=O)NCC(=O)NCC(=O)N[C@@H](Cc1ccccc1)C(=O)O)C(=O)N[C@@H](CC(C)C)C(=O)N[C@@H](C)C(=O)N[C@H](C(N)=O)C(C)C` (HELM PEPTIDE1{[O=C(/C=C/C(=O)[*:2])NCC(=O)NCC(=O)N[C@@H](Cc1ccccc1)C(=O)O].[O=C([C@H](CN[*:3])N[*:1])[*:2]].L.A.V.[am]}|PEPTIDE2{[ac]}$PEPTIDE1,PEPTIDE2,2:R3-1:R2$$$V2.0), the inhibition stood at 30% in [1], 18% in the experiment on Plasmodium falciparum [3], 32% in [4] and 32% in [5]. In addition, the inhibition entry on Cathepsin B is “inactive”. Moreover, at Procathepsin L, the Ki came out at 20.8 µM.
Broadly, the IC50 is the concentration needed to halve the response being measured. In the case of `CC(C)C[C@H](NC(=O)[C@@H](NC(=O)[C@H](CC(N)=O)NC(=O)/C=C/C(=O)NCC(=O)NCC(=O)N[C@@H](Cc1ccccc1)C(=O)O)c1ccccc1)C(=O)N[C@H](C(N)=O)C(C)C` (HELM PEPTIDE1{[O=C(/C=C/C(=O)[*:2])NCC(=O)NCC(=O)N[C@@H](Cc1ccccc1)C(=O)O].N.[Phg].L.V.[am]}$$$$V2.0), the inhibition in experiment [1] came to 26%; against Cathepsin B, 13%; in the experiment on Plasmodium falciparum [3], 76%; in experiment [4], 51%; in experiment [5], 50%. Also, the Ki in experiment [2] amounted to 21.3 µM. Besides, the 50% inhibitory concentration (IC50) entry with Plasmodium falciparum [6] is reported as “Not Active”.
In the case of `NCCCC(N)(C(=O)O)C(F)F` (stereo unspecified) [EFLORNITHINE], in [1], the inhibition came to 31%. In addition, the IC50 in experiment [7] came out at 30.7 µM.
On to `CC(C)C[C@H](NC(=O)[C@H](CC(N)=O)NC(=O)/C=C/C(=O)NCC(=O)NCC(=O)N[C@@H](Cc1ccccc1)C(=O)O)C(=O)N[C@@H](CC(C)C)C(=O)N[C@H](C(N)=O)C(C)C` (HELM PEPTIDE1{[O=C(/C=C/C(=O)[*:2])NCC(=O)NCC(=O)N[C@@H](Cc1ccccc1)C(=O)O].N.L.L.V.[am]}$$$$V2.0), for which the inhibition in experiment [1] stood at 63%; on Cathepsin B, 21%; in the experiment on Plasmodium falciparum [3], 92%; in experiment [4], 70%; in [5] it was 71%. For the same compound, the Ki came to 10.1 µM in [2] and 2.7 µM on Rhodesain. In the experiment on Plasmodium falciparum [6] (Plasmodium falciparum, FCBR/Columbia, read-out: IC50), the IC50 was found to be 74 µM.
With `CC(C)C[C@H](NC(=O)[C@H](Cc1ccccc1)NC(=O)[C@H](CC(N)=O)NC(=O)/C=C/C(=O)NCC(=O)NCC(=O)N[C@@H](Cc1ccccc1)C(=O)O)C(=O)N[C@H](C(N)=O)C(C)C` (HELM PEPTIDE1{[O=C(/C=C/C(=O)[*:2])NCC(=O)NCC(=O)N[C@@H](Cc1ccccc1)C(=O)O].N.F.L.V.[am]}$$$$V2.0), the inhibition in experiment [1] was found to be 6%; against Cathepsin B, 24%; with Plasmodium falciparum [3], 49%; in experiment [4] it was 70%; in [5] it was 61%.
For `CC(C)C[C@H](NC(=O)[C@H](CCC(N)=O)NC(=O)/C=C/C(=O)N[C@@H](C)C(=O)NCC(=O)N[C@@H](Cc1ccccc1)C(=O)O)C(=O)N[C@H](C(=O)N[C@H](C(N)=O)C(C)C)C(C)C` (HELM PEPTIDE1{[C[C@H](NC(=O)/C=C/C(=O)[*:2])C(=O)NCC(=O)N[C@@H](Cc1ccccc1)C(=O)O].Q.L.V.V.[am]}$$$$V2.0), in that order: 37%, 23%, 45%, 48% and 64%.
On to `CC(C)C[C@H](NC(=O)[C@H](C)NC(=O)/C=C/C(=O)NCC(=O)NCC(=O)N[C@@H](Cc1ccccc1)C(=O)O)C(=O)N[C@@H](CC(C)C)C(=O)N[C@H](C(N)=O)C(C)C` (HELM PEPTIDE1{[O=C(/C=C/C(=O)[*:2])NCC(=O)NCC(=O)N[C@@H](Cc1ccccc1)C(=O)O].A.L.L.V.[am]}$$$$V2.0), for which the inhibition in experiment [1] amounted to 99%; on Cathepsin B it was 38%; in the experiment with Plasmodium falciparum [3], 73%; in experiment [4], 55%; in experiment [5], 65%. Further, the Ki came to 1 µM at Rhodesain and 30.7 µM on Procathepsin L.
Take `CC(=O)NC[C@H](NC(=O)/C=C/C(=O)N[C@@H](C)C(=O)NCC(=O)N[C@@H](Cc1ccccc1)C(=O)O)C(=O)N[C@H](C(=O)N[C@@H](CC(C)C)C(=O)N[C@H](C(N)=O)C(C)C)c1ccccc1` (HELM PEPTIDE1{[C[C@H](NC(=O)/C=C/C(=O)[*:2])C(=O)NCC(=O)N[C@@H](Cc1ccccc1)C(=O)O].[O=C([C@H](CN[*:3])N[*:1])[*:2]].[Phg].L.V.[am]}|PEPTIDE2{[ac]}$PEPTIDE1,PEPTIDE2,2:R3-1:R2$$$V2.0): the figures for the inhibition in experiment [4] and in experiment [5] were 52% and 56%, respectively.
For `CC[C@H](C)[C@H](NC(=O)[C@H](CC(N)=O)NC(=O)/C=C/C(=O)NCC(=O)NCC(=O)N[C@@H](Cc1ccccc1)C(=O)O)C(=O)N[C@H](C(=O)N[C@H](C(N)=O)C(C)C)C(C)C` (HELM PEPTIDE1{[O=C(/C=C/C(=O)[*:2])NCC(=O)NCC(=O)N[C@@H](Cc1ccccc1)C(=O)O].N.I.V.V.[am]}$$$$V2.0), in that order: 57% and 39%.
Consider `CC(C)C[C@H](NC(=O)[C@H](CCC(N)=O)NC(=O)/C=C/C(=O)NCC(=O)NCC(=O)N[C@@H](Cc1ccccc1)C(=O)O)C(=O)N[C@@H](CC(C)C)C(=O)N[C@H](C(N)=O)C(C)C` (HELM PEPTIDE1{[O=C(/C=C/C(=O)[*:2])NCC(=O)NCC(=O)N[C@@H](Cc1ccccc1)C(=O)O].Q.L.L.V.[am]}$$$$V2.0), for which the inhibition in [4] turned out to be 42%; in experiment [5] it was 69%.
With `CC(C)[C@H](NC(=O)[C@@H](NC(=O)[C@H](Cc1ccccc1)NC(=O)[C@H](CCC(N)=O)NC(=O)/C=C/C(=O)NCC(=O)NCC(=O)N[C@@H](Cc1ccccc1)C(=O)O)C(C)C)C(N)=O` (HELM PEPTIDE1{[O=C(/C=C/C(=O)[*:2])NCC(=O)NCC(=O)N[C@@H](Cc1ccccc1)C(=O)O].Q.F.V.V.[am]}$$$$V2.0), the inhibition in [4] turned out to be 51%; in [5], 42%.
Take `CC(C)[C@H](NC(=O)[C@@H](NC(=O)[C@H](Cc1ccccc1)NC(=O)[C@H](CC(N)=O)NC(=O)/C=C/C(=O)NCC(=O)NCC(=O)N[C@@H](Cc1ccccc1)C(=O)O)C(C)C)C(N)=O` (HELM PEPTIDE1{[O=C(/C=C/C(=O)[*:2])NCC(=O)NCC(=O)N[C@@H](Cc1ccccc1)C(=O)O].N.F.V.V.[am]}$$$$V2.0): the inhibition in [4] stood at 40%; in [5], 28%.
Taken in the same sequence, the figures for `CC[C@H](C)[C@H](NC(=O)[C@H](CCC(N)=O)NC(=O)/C=C/C(=O)NCC(=O)NCC(=O)N[C@@H](Cc1ccccc1)C(=O)O)C(=O)N[C@H](C(=O)N[C@H](C(N)=O)C(C)C)C(C)C` (HELM PEPTIDE1{[O=C(/C=C/C(=O)[*:2])NCC(=O)NCC(=O)N[C@@H](Cc1ccccc1)C(=O)O].Q.I.V.V.[am]}$$$$V2.0) were 30% and 37%.
For `CC(=O)NC[C@H](NC(=O)/C=C/C(=O)N[C@@H](C)C(=O)NCC(=O)N[C@@H](Cc1ccccc1)C(=O)O)C(=O)N[C@H](C(=O)N[C@@H](C)C(=O)N[C@H](C(N)=O)C(C)C)c1ccccc1` (HELM PEPTIDE1{[C[C@H](NC(=O)/C=C/C(=O)[*:2])C(=O)NCC(=O)N[C@@H](Cc1ccccc1)C(=O)O].[O=C([C@H](CN[*:3])N[*:1])[*:2]].[Phg].A.V.[am]}|PEPTIDE2{[ac]}$PEPTIDE1,PEPTIDE2,2:R3-1:R2$$$V2.0), in that order: 35% and 34%.
